PLCb3 inh: PLC-beta3 (human) inhibition, primary screen; Q01970; 370,000 tested, 0.18% active; AID 720704; inhibition, % at 12.2 µM; Purified PLC-beta3, fluorogenic substrate, fluorescence; in the data active means inhibition above about 11%;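 further: 0% = median of compound wells on plate and 100% = full blocker control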
TbMetRS inhib: blocks T. brucei methionyl-tRNA synthetase activity; purified T. brucei MetRS, ATP depletion, Kinase-Glo luminescence; inhibition, % at 11.9 µM; 360,000 tested, 0.4% active;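 active means inhibition above a per-plate cutoff of the control wells' mean inhibition plus 3 SD, cut at about 5.5% in these data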;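 further: 0% = DMSO wells median and 100% = median of wells with control inhibitor compound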
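Material: T. brucei methionyl-tRNA synthetase, purified; reagent: substrates ATP, L-methionine and bulk Escherichia coli tRNA; dosing: 11.9 µM single point; timing: 15 min plus 2 h at 25 °C; detection: luminescence of leftover ATP; evaluation: % inhibition; control set: DMSO-only wells as low control; replicates: singlicate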
HGIII-sPLA2 inh: Blocks human group III sPLA2 activity | 370,000 tested, 0.56% active | QFRET BODIPY PC-A2 liposome hydrolysis, fluorescence | AID 743126 | inhibition, % at 12.2 µM | Q9NZ20;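 active means inhibition above mean plus 3 SD of compounds lying within the high and low control bounds, cut at about 19% in these data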;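 further: 0% = median of test compound wells and 100% = no enzyme DMSO wells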
PLCg1 inh: blocks human PLC-gamma1 enzyme activity. AID 720700. purified PLC-gamma1, fluorogenic substrate, fluorescence. 370,000 tested, 0.84% active. inhibition, % at 12.2 µM. P19174; in the data active means inhibition above about 9.5%
DAGLB inhibitor: blocks human DAGLB lipase activity. 340,000 tested, 0.059% active. Q8NCG7. inhibition, % at 5.17 µM. AID 504411. HEK293T DAGLB membrane lysate, EnzChek fluorogenic substrate; in the data active means inhibition above about 34%;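 further: 0% = enzyme with vehicle and 100% = wells lacking enzyme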
Tb MetRS conf: confirmation of Trypanosoma brucei MetRS inhibitors; shares compounds with TbMetRS inhib; T. brucei MetRS enzyme, luminescence (ATP depletion); inhibition, % at 11.9 µM; 1,400 tested, 93% active; AID 624412; in the data active means inhibition above about 7%
Jurkat tox: counter-screen for T. brucei MetRS inhibitors: Jurkat cell cytotoxicity. shares compounds with TbMetRS inhib. AID 624413. inhibition, % at 8.3 µM. 1,400 tested, 12% active. Jurkat cells viability, ATP luminescence; in the data active means inhibition above about 15%;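 further: 0% = vehicle and 100% = reference inhibitor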
TbMetRS FP orth: orthogonal test for Trypanosoma brucei MetRS inhibitors; shares compounds with TbMetRS inhib; purified T. brucei MetRS, fluorescence polarization; inhibition, % at 11.9 µM; 1,400 tested, 44% active; in the data active means inhibition above about 17%;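 further: 0% = vehicle wells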
* hit, by the source's call; i = inactive; nt = not tested or not shown. Shown are actives, neighbours in structure and some others; about 1.9% of the full set was active somewhere.

SMILES	PLCb3 inh	TbMetRS inhib	HGIII-sPLA2 inh	PLCg1 inh	DAGLB inhibitor	Tb MetRS conf	Jurkat tox	TbMetRS FP orth
Cc1c(N2C(=O)/C(=C3/C(=O)N(C)c4ccccc43)SC2=S)c(=O)n(-c2ccccc2)n1C	2	-1	3	-2	0	nt	nt	nt
O=S(=O)(NCc1ccc(Cl)cc1Cl)c1ccc(N2CCOCC2)nc1	-11	6.9*	-5	-5	3	14*	-3	3
C=CCc1cccc(/C=C/c2cc(=O)c3ccccc3[nH]2)c1O	-301	6.4*	-11	-255	0	19*	15*	8
COc1ccc(N2C(=O)C(CC(=O)Nc3ccc(Cl)cc3)N(NC(=O)c3cccc(F)c3)C2=S)cc1 (stereo not given)	-5	39*	-113	4	-1	51*	-9	24*
CCOC(=O)[C@]12CCCC=C1N(Cc1ccc(OC)cc1)C(=O)[C@@H]2CC(=O)NCCCCc1ccccc1	1	nt	-14	2	nt	nt	nt	nt
COc1cc(C2CC=C(C(=O)O)C(c3ccccc3F)N2S(=O)(=O)c2ccc(C)cc2)cc(OC)c1OC (stereo not given)	2	nt	-3	2	nt	nt	nt	nt
O=S(=O)(Nc1nccs1)c1ccc(NCc2cc(Br)cc(Br)c2O)cc1	-7	36*	-9	3	4	68*	-9	24*
CCCC[C@H]1C2CC(OC(=O)Nc3cccc(Cl)c3)C(C2)[C@H]2CCCCN21 (stereo not given in full)	3	nt	3	2	nt	nt	nt	nt
CC(=O)NCc1ccc(OCCCN2CCC(C(O)(c3ccccc3)c3ccccc3)CC2)cc1	-4	nt	-16	5	nt	nt	nt	nt
O=S(=O)(NCc1ccccc1)c1ccc(Cl)cc1	0	0	-11	1	0	nt	nt	nt
CC(C)=CCC/C(C)=C/CN(CC(C)O)CC(C)O (stereo not given)	5	0	9	3	1	nt	nt	nt
O=C(NCc1cccs1)c1cccc(Nc2nc3ccc(Br)cc3[nH]2)c1	-9	5.7*	-3	-2	0	25*	1	22*
CN(C(=O)CSc1nc2ccc(Cl)cc2[nH]1)C1CCS(=O)(=O)C1 (stereo not given)	-1	11*	14	-1	-4	36*	4	24*
COC(=O)[C@]12C[C@H](CC(=O)N3CCCCC3)C(=O)N(Cc3ccc(Cl)cc3Cl)C1=C[C@H](C(C)C)O[C@@H]2C1CC1	-1	nt	0	-3	nt	nt	nt	nt
CCCCOc1ccc(C(=O)NC2CCCCN(C(C)C)C2=O)cc1 (stereo not given)	-1	nt	3	-1	nt	nt	nt	nt
CCOC(=S)SCC(=O)Nc1nccs1	-9	0	2	1	-1	nt	nt	nt
CC1(C)O[C@@H]2[C@H](O1)[C@@H](CO)O[C@H]2n1ccc(=O)[nH]c1=O	8	0	0	3	0	nt	nt	nt
CCN1C(=O)C(CC(=O)Nc2ccc(OC)cc2)N(CCc2ccc(F)cc2)C1=S (stereo not given)	-2	39*	-33	-1	-5	46*	9	33*
O=C(CSc1nc2ccc(Cl)cc2[nH]1)NCCc1ccccc1	2	42*	-16	3	-3	58*	-3	33*
Cc1cccc(N(CC(=O)NC(C)(C)C)C(=O)CS(=O)CC(=O)Nc2ccc3c(c2)OCO3)c1 (stereo not given)	1	0	6	4	-3	nt	nt	nt
Cc1cccc(CC(Cc2nc3ccccc3[nH]2)c2nc3ccccc3[nH]2)c1 (stereo not given)	2	8.4*	-36	-2	-1	21*	10	9
CSC[C@H]1CN(Cc2cccnc2)C(=O)[C@@H]1CC(=O)Nc1ccc(Br)cc1	1	69*	0	-3	-2	82*	-7	51*
Cc1cc(N2CCN(S(C)(=O)=O)C[C@@H]2C)ccc1N1CCN(Cc2ccccc2)[C@@H](C)C1	-3	nt	-8	1	nt	nt	nt	nt
COC(=O)C1=C(C)N(Cc2ccccc2C(F)(F)F)C(=NCc2ccccc2C(F)(F)F)NC1c1ccc(Cl)cc1 (stereo not given)	3	nt	-4	3	nt	nt	nt	nt
CCNC(=O)CCCOc1ccc(Cl)cc1Cl	4	6.3*	-1	3	-1	14*	3	8
SMILES	PLCb3 inh	TbMetRS inhib	HGIII-sPLA2 inh	PLCg1 inh	DAGLB inhibitor	Tb MetRS conf	Jurkat tox	TbMetRS FP orth
Cc1noc(NS(=O)(=O)c2ccc(NC(=O)CCCOc3ccc(Cl)cc3Cl)cc2)c1C	-2	7.6*	-65	2	12	14*	3	13
Cc1ccc(NC(=O)CS(=O)CC(=O)Nc2ccc3c(c2)OCO3)cc1Cl (stereo not given)	-3	9.8*	-13	2	-6	12*	-2	12
COc1cc(/C=N/NC(=O)Cn2nnc3ccccc32)ccc1O	2	-1	-1	-1	0	nt	nt	nt
CCOc1ccc(NC(=O)n2ncc3c(C)cccc32)cc1	-1	2	5	0	-4	nt	nt	nt
c1ccc(-c2noc(C3CCC3)n2)nc1	-7	-1	9	0	nt	nt	nt	nt
O=S1(=O)N[C@H](Cc2ccccc2)COc2cc(N3CCCC3)ccc21	4	nt	1	0	nt	nt	nt	nt
COc1cccc(CNC(=O)CSc2nnc3c(n2)[nH]c2ccc(C)cc23)c1	-1	19*	-1	3	0	79*	5	46*
O=C(NCc1cccs1)c1ccccc1	6	0	3	-4	1	nt	nt	nt
COC(=O)[C@]12C[C@H](CC(=O)N3CCOCC3)C(=O)N(Cc3ccc(Cl)cc3Cl)C1=C[C@H](C(C)(C)C)O[C@@H]2C	2	nt	-8	0	nt	nt	nt	nt
CCN1CCN(CCCOc2ccc(Cl)cc2Br)CC1	0	7.7*	-3	4	0	13*	8	6
O=S(=O)(NC1=NCCC1)c1cccc(NS(=O)(=O)c2ccc(F)c(Cl)c2)c1	-5	0	3	1	-2	nt	nt	nt
COc1ccc(N2C(=O)CC(NCC#N)C2=O)cc1 (stereo not given)	-5	-1	-5	1	-1	nt	nt	nt
COC(=O)[C@]12C[C@H](CC(=O)NCc3cccc(C(F)(F)F)c3)C(=O)N(Cc3cccc4ccccc34)C1=C[C@H](C1CCCC1)O[C@@H]2C	3	nt	-1	0	nt	nt	nt	nt
Cc1noc(C)c1COC(=O)CCCOc1ccc(Cl)cc1Cl	0	7.0*	-10	0	-5	19*	-2	15
CN(CC(=O)Nc1cccc(F)c1)C(=O)c1cc(S(=O)(=O)N(C)C)ccc1N1CCCC1	-12	10*	-5	-6	2	27*	3	10
COC(=O)c1cc2c(c3c4cc(C)ccc4n(S(=O)(=O)c4cccc(C)c4)c13)C(=O)N(Cc1ccc(N(C)C)cc1)C2	0	nt	5	-2	nt	nt	nt	nt
COc1ccc(/C(C#N)=C/c2cccnc2)cc1	-339	6.1*	-3	-239	-4	15*	-1	8
